# Measured values from different studies.
# Compare with care: the assays were run in different laboratories.
# SIRT3: NAD-dependent protein deacetylase sirtuin-3, mitochondrial (SIRT3, Homo sapiens, UniProt Q9NTG7)
# PTGS1: Prostaglandin G/H synthase 1 (PTGS1, Ovis aries, UniProt P05979)
# AGTR2: Type-2 angiotensin II receptor (AGTR2, Homo sapiens, UniProt P50052)
SMILES,target,assay,test system,setting,inhibition
O=C1CC(CCc2c[nH]c3ccccc23)Oc2c(Br)cc(Cl)cc21 (centres unmarked),SIRT3,"enzyme activity, inhibitor, fluorescence",,200 µM,20%
O=C(Nc1ccc(S(=O)(=O)N2CCC(Cl)CC2)cc1)c1ccc([N+](=O)[O-])o1,"Androgen receptor (Ar, Rattus norvegicus, UniProt P15207)","ligand displacement, radioligand",,10 µM,8%
CCCCCCCCCCCCNC(=S)NCCCC[C@H](NC(=O)OCc1ccccc1)C(=O)N[C@@H](Cc1c[nH]c2ccccc12)C(=O)N[C@@H](CCCCN)C(N)=O,SIRT3,"enzyme activity, inhibitor",,10 µM,21%
COc1ccc(-n2nc(OCCCN3CCCCC3)ccc2=O)cc1,"Transient receptor potential cation channel subfamily V member 1 (TRPV1, Homo sapiens, UniProt Q8NER1)",ligand displacement,,1 µM,44.5%
Oc1cccc(Nc2nc(-c3ccc(F)cc3F)cs2)c1,"Sodium-dependent serotonin transporter (SLC6A4, Homo sapiens, UniProt P31645)",cell-free assay,,10 µM,-7.7%
CCCCCC1CC(=O)c2cc(Br)cc(Br)c2O1 (centres unmarked),SIRT3,"enzyme activity, inhibitor, fluorescence",,200 µM,6.5%
O=C(Nc1ccc(F)cc1)Nc1cccc(C(=O)Nc2ccc3[nH]ncc3c2)c1,"BDNF/NT-3 growth factors receptor (NTRK2, Homo sapiens, UniProt Q16620)","enzyme activity, inhibitor, FRET",,1 µM,16.8%
CCCCCC1CC(=O)c2ccc(F)cc2O1 (centres unmarked),SIRT3,"enzyme activity, inhibitor, fluorescence",,200 µM,2.2%
CC(=S)NCCCC[C@H](NC(=O)OCc1ccccc1)C(=O)N[C@@H](Cc1c[nH]c2ccccc12)C(=O)N[C@@H](CC(N)=O)C(N)=O,SIRT3,"enzyme activity, inhibitor",,10 µM,14%
CCCCCC1CC(=O)c2cc(OC)ccc2O1 (centres unmarked),SIRT3,"enzyme activity, inhibitor, fluorescence",,200 µM,9.5%
O=c1c(O[C@@H]2O[C@H](CO)[C@@H](O)[C@H](O)[C@H]2O)c(-c2ccc(O)cc2)oc2cc(O)cc(O)c12,PTGS1,"enzyme activity, inhibitor, absorbance",,50 µM,66.9%
CCCCCCCCCCCCCC(=O)NCCCC[C@H](NS(C)(=O)=O)C(=O)N[C@H](C)C(=O)N[C@@H](CCCNC(=N)N)C(N)=O,SIRT3,"enzyme activity, inhibitor",,10 µM,10%
O=C(c1ccc(Cl)cc1)N(Cc1ccccc1)C1CCCCC1,AGTR2,cell-free assay,,10 µM,4.4%
C[C@@H]1O[C@@H](OC[C@H]2O[C@@H](O[C@H]3[C@H](Oc4c(-c5ccc(O)cc5)oc5cc(O)cc(O)c5c4=O)O[C@H](CO)[C@@H](O)[C@@H]3O)[C@H](O)[C@@H](O)[C@@H]2O)[C@H](O)[C@H](O)[C@H]1O,PTGS1,"enzyme activity, inhibitor, absorbance",,50 µM,53.3%
CCCCCC1CCc2cc(Cl)cc(Br)c2O1 (centres unmarked),SIRT3,"enzyme activity, inhibitor, fluorescence",,200 µM,1.2%
CC(=S)NCCCC[C@H](NC(=O)OCc1ccccc1)C(=O)N[C@@H](Cc1c[nH]c2ccccc12)C(=O)N[C@@H](CCCNC(=N)N)C(N)=O,SIRT3,"enzyme activity, inhibitor",,10 µM,43%
NC(=O)CCNC(=S)NCCCC[C@H](NS(=O)(=O)c1cccc(F)c1)C(=O)N[C@@H](Cc1c[nH]c2ccccc12)C(=O)NC1CCC1,SIRT3,"enzyme activity, inhibitor",,10 µM,30%
C[C@@H]1O[C@@H](OC[C@H]2O[C@@H](Oc3c(-c4ccc(O)cc4)oc4cc(O)cc(O)c4c3=O)[C@H](O[C@@H]3O[C@H](CO)[C@@H](O)[C@H](O)[C@H]3O)[C@@H](O)[C@@H]2O)[C@H](O)[C@H](O)[C@H]1O,PTGS1,"enzyme activity, inhibitor, absorbance",,50 µM,72.6%
CCN(CC)c1ccc(C2=NNC(=O)CC2C)cc1[N+](=O)[O-] (centres unmarked),"cGMP-inhibited 3',5'-cyclic phosphodiesterase 3B (PDE3B, Homo sapiens, UniProt Q13370)","enzyme activity, inhibitor",,0.1 µM,97%
CCCCCCCCCCCCNC(=S)NCCCC[C@H](NC(=O)OCc1ccccc1)C(=O)N[C@@H](CCCCN)C(=O)N[C@@H](CCCNC(=N)N)C(N)=O,SIRT3,"enzyme activity, inhibitor",,1 µM,54%
CC(C)C1CC(=O)c2cc(Cl)cc(Br)c2O1 (centres unmarked),SIRT3,"enzyme activity, inhibitor, fluorescence",,200 µM,4.4%
CN(C)C1CCN(CC#Cc2nn(C3CCCC3)c3nc(NCc4ccccc4)ncc23)C1 (centres unmarked),"Serine/threonine-protein kinase Nek2 (NEK2, Homo sapiens, UniProt P51955)","enzyme activity, inhibitor, FRET",,0.1 µM,2%
Cc1ccc(C(=O)Nc2ccc(S(=O)(=O)O)c3cc(S(=O)(=O)O)cc(S(=O)(=O)O)c23)cc1NC(=O)c1cccc(NC(=O)Nc2cccc(C(=O)Nc3cc(C(=O)Nc4ccc(S(=O)(=O)O)c5cc(S(=O)(=O)O)cc(S(=O)(=O)O)c45)ccc3C)c2)c1,SIRT3,"enzyme activity, inhibitor",,100 µM,6%
CCCCCC1CC(=O)c2cc([N+](=O)[O-])ccc2O1 (centres unmarked),SIRT3,"enzyme activity, inhibitor, fluorescence",,200 µM,16%
Cn1c(CNC(=S)NCCCC[C@H](NS(=O)(=O)c2cccc(F)c2)C(=O)N[C@@H](Cc2c[nH]c3ccccc23)C(=O)NC2CCC2)n[nH]c1=S,SIRT3,"enzyme activity, inhibitor",,30 µM,51%
COc1ccc2c(c1)C(CC(=O)O)=C/C2=C\c1ccc(-c2ccccc2)cc1,PTGS1,"enzyme activity, inhibitor",,4 µM,49%
COc1cc(NC(C)=O)c(Cl)cc1C(=O)Nc1nccs1,AGTR2,cell-free assay,,10 µM,2.7%
CCCCCCCCCCCCNC(=S)NCCCC[C@H](NC(=O)OCc1ccccc1)C(=O)N[C@@H](Cc1c[nH]c2ccccc12)C(=O)N[C@@H](CCNC(=N)N)C(N)=O,SIRT3,"enzyme activity, inhibitor",,10 µM,48%
C=CN1CCCn2c1nc1c2c(=O)n(C)c(=O)n1C,"Adenosine receptor A2a (Adora2a, Rattus norvegicus, UniProt P30543)","ligand displacement, radioligand",,"25 µM, cell membranes",47%
O=C(COc1ccc2cc(C(=O)Nc3ccccc3)ccc2c1)NCc1ccc(O)c(O)c1,"Signal transducer and activator of transcription 5A, SH2 (Homo sapiens, UniProt P42229)","ligand displacement, FP",,100 µM,1%
CCCCNC(=S)NCCCC[C@H](NS(=O)(=O)c1cccc(F)c1)C(=O)N[C@@H](Cc1c[nH]c2ccccc12)C(=O)NC1CCC1,SIRT3,"enzyme activity, inhibitor",,1 µM,16%
O=c1c(O)c(-c2ccc(O)cc2)oc2cc(O)cc(O)c12,PTGS1,"enzyme activity, inhibitor, absorbance",,50 µM,61.4%
CCCCCC1CC(O)c2cc(Cl)cc(Br)c2O1 (centres unmarked),SIRT3,"enzyme activity, inhibitor, fluorescence",,200 µM,3.6%
CCCCCCCCCCCCNC(=S)NCCCC[C@H](NS(C)(=O)=O)C(=O)N[C@H](C)C(=O)N[C@@H](CCCNC(=N)N)C(=O)O,SIRT3,"enzyme activity, inhibitor",,100 µM,34%
CNc1cc(Oc2cc(C(=O)Nc3cc(N4CCN(C)CC4)cc(C(F)(F)F)c3)ccc2C)ncn1,"STE20-related kinase adapter protein alpha (STRADA, Homo sapiens, UniProt Q7RTN6)","target engagement in cells, inhibitor, chemoproteomics",Huh-7,1 µM,-86.8%
